# ChEMBL document CHEMBL4052826, “Design and Synthesis of Novel Reactive Oxygen Species Inducers for the Treatment of Pancreatic Ductal Adenocarcinoma” (J Med Chem, 2018)
# Active and inactive are the calls of the source. No cut-off for these calls is given here.
# How the values were obtained:
# BXPC-3 [1] = assay: Cytotoxicity against human BxPC3 cells assessed as decrease in cell proliferation after 72 hrs by MTT assay; format: functional, cell-based; conditions: BXPC-3, 72 h
# Method in brief: (§1)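 MTT assay. Cells (3000–8000/well) attached overnight in RPMI1640 with 10% FBS; the GR line was kept with 200 nM gemcitabine. Serial dilutions (30 nM–10 μM for most lines) were applied for 72 h. MTT was added at a final 300 μg/mL for 3 h at 37°C, formazan was dissolved in DMSO and A570 read. Inhibition = (1 − OD treated/OD control) × 100. IC50 given as mean ± SD, three independent experiments.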
# PANC-1 [2] = assay: Cytotoxicity against human PANC1 cells assessed as decrease in cell proliferation after 72 hrs by MTT assay; format: functional, cell-based; conditions: PANC-1, 72 h; method in brief: as §1
# MIA PaCa-2 [3] = assay: Cytotoxicity against human MIAPaCa2 cells assessed as decrease in cell proliferation after 72 hrs by MTT assay; format: functional, cell-based; conditions: MIA PaCa-2, 72 h; method in brief: as §1
# MIA PaCa-2 [4] = assay: Cytotoxicity against gemcitabine-resistant human MIAPaCa2 cells assessed as decrease in cell proliferation after 72 hrs by MTT assay; format: functional, cell-based; conditions: MIA PaCa-2, 72 h; method in brief: as §1
# [5] = Cytotoxicity against HPDEC assessed as decrease in cell proliferation after 72 hrs by MTT assay; format: cell-based; conditions: Homo sapiens; method in brief: as §1
# BXPC-3 [6] = assay: Induction of unfolded protein response in human BxPC3 cells assessed as upregulation of GRP78 expression at 5 uM by Western blot analysis; format: functional, cell-based; conditions: TDE = time-dependent effect
# Method in brief: (§2)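 Immunoblotting. Cells (4×10^5) in 60 mm dishes were treated, lysed 30 min at 4°C and quantified by BCA. 40 μg protein was run on SDS-PAGE and transferred to PVDF. Primary antibodies (1:1000) incubated overnight at 4°C, then Dylight 800 secondary, with fluorescent scanning. Bands were normalized to GAPDH or actin loading controls. Mean ± SD, three independent experiments, Student's t-test.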
# MIA PaCa-2 [7] = assay: Inhibition of mtDNA transcription from LSP promoter in human MIAPaCa2 cells at 3 times IC50 after 4 hrs by Bru-seq analysis; format: functional, cell-based
# Method in brief: (§3)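 Nascent RNA sequencing (Bru-seq): 4×10^6 MIA PaCa-2 cells seeded in 10 cm dishes, treated next day for 4 h with drug or DMSO. Bromouridine (2 mM final) added for the last 30 min. Total RNA taken in TRIZOL; labeled RNA immunocaptured, converted to cDNA libraries and deep sequenced. Signal compared with DMSO-treated cells.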
# MIA PaCa-2 [8] = assay: Inhibition of mtDNA transcription from HSP1 promoter in human MIAPaCa2 cells at 3 times IC50 after 4 hrs by Bru-seq analysis; format: functional, cell-based; method in brief: as §3
# MIA PaCa-2 [9] = assay: Induction of unfolded protein response in human MIAPaCa2 cells assessed as upregulation of GRP78 expression at 5 uM by Western blot analysis; format: functional, cell-based; conditions: TDE = time-dependent effect
# Method in brief: (§4)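 Cells (4×10^5) seeded in 60 mm dishes, cultured in RPMI1640 with 10% FBS, 5% CO2, 37°C, then compound-treated. Lysed 30 min at 4°C, BCA-quantified, 40 μg protein resolved by SDS-PAGE, transferred to PVDF, probed overnight at 4°C with primary antibodies (1:1000; GAPDH or actin loading control), then Dylight 800 secondary; fluorescence scanned. Bands normalized to loading control; mean ± SD, three independent experiments.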
# MIA PaCa-2 [10] = assay: Downregulation of Sp1 gene expression in human MIAPaCa2 cells at IC50 to 3 times IC50 after 4 hrs by Bru-seq analysis; format: functional, cell-based
# PANC-1 [11] = assay: Induction of unfolded protein response in human PANC1 cells assessed as upregulation of CHOP expression at 5 uM by Western blot analysis; format: functional, cell-based; conditions: TDE = time-dependent effect; method in brief: as §4
# MIA PaCa-2 [12] = assay: Induction of reactive oxygen species generation in human MIAPaCa2 cells assessed as upregulation of HO-1 expression at 5 uM after 4 to 24 hrs by Western blot analysis; format: functional, cell-based; method in brief: as §2
# BXPC-3 [13] = assay: Induction of reactive oxygen species generation in human BxPC3 cells assessed as upregulation of HO-1 expression at 5 uM after 4 to 24 hrs by Western blot analysis; format: functional, cell-based; method in brief: as §2
# MIA PaCa-2 [14] = assay: Induction of unfolded protein response in human MIAPaCa2 cells assessed as upregulation of HSPA5 gene expression after 4 hrs by Bru-seq analysis; format: functional, cell-based; method in brief: as §3
# MIA PaCa-2 [15] = assay: Induction of unfolded protein response in human MIAPaCa2 cells assessed as upregulation of CHOP expression at 5 uM by Western blot analysis; format: functional, cell-based; conditions: TDE = time-dependent effect; method in brief: as §2
# MIA PaCa-2 [16] = assay: Downregulation of Sp4 gene expression in human MIAPaCa2 cells at IC50 to 3 times IC50 after 4 hrs by Bru-seq analysis; format: functional, cell-based
# MIA PaCa-2 [17] = assay: Inhibition of mtDNA transcription from HSP2 promoter in human MIAPaCa2 cells at 3 times IC50 after 4 hrs by Bru-seq analysis; format: functional, cell-based; method in brief: as §3
# PANC-1 [18] = assay: Induction of unfolded protein response in human PANC1 cells assessed as upregulation of GRP78 expression at 5 uM by Western blot analysis; format: functional, cell-based; conditions: TDE = time-dependent effect; method in brief: as §4
# MIA PaCa-2 [19] = assay: Downregulation of Sp3 gene expression in human MIAPaCa2 cells at IC50 to 3 times IC50 after 4 hrs by Bru-seq analysis; format: functional, cell-based
# MIA PaCa-2 [20] = assay: Downregulation of COX-3 expression in human MIAPaCa2 cells at 5 uM after 4 to 24 hrs by Western blot method; format: functional, cell-based; method in brief: as §2
# [21] = Induction of compound colloidal behavior
# MIA PaCa-2 [22] = assay: Induction of unfolded protein response in human MIAPaCa2 cells assessed as upregulation of DDIT3 gene expression after 4 hrs by Bru-seq analysis; format: functional, cell-based
# [23] = Induction of compound aggregation
# MIA PaCa-2 [24] = assay: Induction of reactive oxygen species generation in human MIAPaCa2 cells assessed as upregulation of HMOX1 gene expression after 4 hrs by Bru-seq analysis; format: functional, cell-based
# BXPC-3 [25] = assay: Induction of unfolded protein response in human BxPC3 cells assessed as upregulation of CHOP expression at 5 uM by Western blot analysis; format: functional, cell-based; conditions: TDE = time-dependent effect; method in brief: as §2
# MIA PaCa-2 [26] = assay: Induction of reactive oxygen species generation in human MIAPaCa2 cells at 1.1 to 10 uM after 24 hrs in presence of NAC by H2DCFDA reactivity assay; format: functional, cell-based
# Method in brief: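 H2DCFDA assay. Trypsinized MIA PaCa-2 cells in suspension were loaded with 20 μM H2DCFDA for 30 min at 37°C, washed and plated at 20,000/well. After 30 min they were treated with compound at 10, 3.3 or 1.1 μM. Fluorescence was read at 493/523 nm over time. DMSO basal and unstained controls were included. NAC pretreatment, where used, was 5 mM for 30 min. Duplicates, three independent experiments.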
# MIA PaCa-2 [27] = assay: Induction of apoptosis signaling in human MIAPaCa2 cells at 3 times IC50 after 4 hrs by IPA analysis; format: functional, cell-based
# PANC-1 [28] = assay: Induction of reactive oxygen species generation in human PANC1 cells assessed as upregulation of HO-1 expression at 5 uM after 4 to 24 hrs by Western blot analysis; format: functional, cell-based; method in brief: as §2
# MIA PaCa-2 [29] = assay: Induction of reactive oxygen species generation in human MIAPaCa2 cells assessed as upregulation of NQO1 expression at 5 uM after 4 to 24 hrs by Western blot analysis; format: functional, cell-based; method in brief: as §2
# MIA PaCa-2 [30] = assay: Induction of reactive oxygen species generation in human MIAPaCa2 cells assessed as upregulation of NQO1 gene expression after 4 hrs by Bru-seq analysis; format: functional, cell-based
# MIA PaCa-2 [31] = assay: Cytotoxicity against human MIAPaCa2 cells assessed as decrease in cell proliferation after 72 hrs in presence of NAC by MTT assay; format: functional, cell-based
# Method in brief: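 MIA PaCa-2 cells were treated for 72 h with compound in the presence of 5 mM NAC. Viability was read by MTT (final 300 μg/mL, 3 h, A570). Mean ± SD of three independent experiments.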
# BXPC-3 [32] = assay: Induction of reactive oxygen species generation in human BxPC3 cells assessed as upregulation of NQO1 expression at 5 uM after 4 to 24 hrs by Western blot analysis; format: functional, cell-based; method in brief: as §2
structure (smiles),measurement,setting,value
NS(=O)(=O)c1ccc(NC2=CC(=O)c3ncncc3C2=O)cc1,IC50,BXPC-3 [1],> 10 µM
same,IC50,PANC-1 [2],> 10 µM
same,IC50,MIA PaCa-2 [3],> 10 µM
Nc1ccc(C(=O)NCCC[P+](c2ccccc2)(c2ccccc2)c2ccccc2)cc1,IC50,BXPC-3 [1],> 30 µM
same,IC50,PANC-1 [2],> 30 µM
same,IC50,MIA PaCa-2 [3],> 30 µM
O=C(NCCC[P+](c1ccccc1)(c1ccccc1)c1ccccc1)c1cccc(NC2=CC(=O)c3ncncc3C2=O)c1,IC50,BXPC-3 [1],21.3 µM
same,IC50,PANC-1 [2],14.3 µM
same,IC50,MIA PaCa-2 [4],16.2 µM
same,IC50,[5],24.3 µM
COc1cccc(NC2=CC(=O)c3ncncc3C2=O)c1,IC50,BXPC-3 [1],1.8 µM
same,IC50,PANC-1 [2],0.6 µM
same,IC50,MIA PaCa-2 [3],1.8 µM
O=C1C(NCc2ccc(F)cc2)=CC(=O)c2ncncc21,IC50,BXPC-3 [1],1.4 µM
same,IC50,PANC-1 [2],1 µM
same,IC50,MIA PaCa-2 [3],1.7 µM
NC(=O)c1ccc(NC2=CC(=O)c3ncncc3C2=O)cc1,IC50,BXPC-3 [1],> 10 µM
same,IC50,PANC-1 [2],6.3 µM
same,IC50,MIA PaCa-2 [3],8 µM
O=C1C(Nc2ccc(OC(F)(F)F)cc2)=CC(=O)c2ncncc21,IC50,BXPC-3 [1],0.9 µM
same,IC50,PANC-1 [2],0.9 µM
same,IC50,MIA PaCa-2 [3],1.4 µM
CC(=O)c1cccc(NC2=CC(=O)c3ncncc3C2=O)c1,IC50,BXPC-3 [1],5.2 µM
same,Activity,BXPC-3 [6],Tde
same,IC50,PANC-1 [2],0.9 µM
same,inhibition,MIA PaCa-2 [7],Active
same,inhibition,MIA PaCa-2 [8],inactive
same,Activity,MIA PaCa-2 [9],Tde
same,IC50,MIA PaCa-2 [3],2.3 µM
same,Activity,MIA PaCa-2 [10],inactive
same,IC50,MIA PaCa-2 [4],3.6 µM
same,Activity,PANC-1 [11],Tde
same,Activity,MIA PaCa-2 [12],Active
same,Activity,BXPC-3 [13],Active
same,Activity,MIA PaCa-2 [14],Dose-dependent effect
same,Activity,MIA PaCa-2 [15],Tde
same,Activity,MIA PaCa-2 [16],inactive
same,inhibition,MIA PaCa-2 [17],Active
same,Activity,PANC-1 [18],Tde
same,Activity,MIA PaCa-2 [19],inactive
same,Activity,MIA PaCa-2 [20],Active
same,IC50,[5],4.5 µM
same,Activity,[21],Active
same,Activity,MIA PaCa-2 [22],Dose-dependent effect
same,Activity,[23],Active
same,Activity,MIA PaCa-2 [24],Dose-dependent effect
same,Activity,BXPC-3 [25],Tde
same,Activity,MIA PaCa-2 [26],inactive
same,Activity,MIA PaCa-2 [27],Active
same,Activity,PANC-1 [28],inactive
same,Activity,MIA PaCa-2 [29],inactive
same,Activity,MIA PaCa-2 [30],Dose-dependent effect
same,Activity,MIA PaCa-2 [31],inactive
same,Activity,BXPC-3 [32],inactive
CCc1ccc(-c2ccc(NC3=CC(=O)c4ncncc4C3=O)cc2)cc1,IC50,BXPC-3 [1],3.1 µM
same,IC50,PANC-1 [2],1.2 µM
same,IC50,MIA PaCa-2 [3],2 µM
O=C1C(Nc2cccc(B(O)O)c2)=CC(=O)c2ncncc21,IC50,BXPC-3 [1],> 10 µM
same,IC50,PANC-1 [2],9 µM
same,IC50,MIA PaCa-2 [3],> 10 µM
COC(=O)c1ccc(NC2=CC(=O)c3ncncc3C2=O)cc1,IC50,BXPC-3 [1],5.8 µM
same,IC50,PANC-1 [2],1.1 µM
same,IC50,MIA PaCa-2 [3],2.2 µM
CCOC(=O)c1ccc(NC2=CC(=O)c3ncncc3C2=O)cc1,IC50,BXPC-3 [1],5.9 µM
same,IC50,PANC-1 [2],1.6 µM
same,IC50,MIA PaCa-2 [3],5.5 µM
COc1ccc(NC2=CC(=O)c3ncncc3C2=O)cc1OC,IC50,BXPC-3 [1],1.5 µM
same,IC50,PANC-1 [2],0.9 µM
same,IC50,MIA PaCa-2 [3],1.8 µM
Nc1ccc(-c2ccc(NC3=CC(=O)c4ncncc4C3=O)cc2)cc1,IC50,BXPC-3 [1],3.5 µM
same,IC50,PANC-1 [2],3.7 µM
same,IC50,MIA PaCa-2 [3],2.5 µM
